Results collected from several papers.
Protocols differ between the studies behind these lines.
Target: Tyrosine-protein kinase Lck (LCK, Homo sapiens, UniProt P06239)

| SMILES | test | conditions | measurement | result |
| --- | --- | --- | --- | --- |
| CC#CC(=O)N1CCC[C@H]1c1nc(-c2ccc(C(=O)Nc3ccccn3)cc2)c2c(N)nccn12 | enzyme activity, inhibitor | 1 µM | inhibition | 10% |
| C#Cc1cc(-c2cc(Nc3nc(N[C@@H](C)c4ccc(F)cn4)ncc3Cl)n[nH]2)ccc1C=O | enzyme activity, inhibitor | 0.2 µM | inhibition | 78.9% |
| C[C@H]1CC[C@H](n2c3cnccc3c3cnc(Nc4ccc5c(n4)CCN(C(=O)CO)C5)nc32)CC1 | binding, competition with immobilised ligand | 1 µM | remaining binding | 49% |
| CCCCC(=O)Nc1ccc(-c2ccc3ncn(CCC)c(=O)c3c2)cn1 | binding, competition with immobilised ligand | 0.5 µM | remaining binding | 100% |
| C#Cc1cnc(Nc2ccc(CO)cc2)nc1Nc1ccccc1C(=O)NC | enzyme activity, inhibitor | 1 µM | remaining activity | 2.4% |
| C1=C/COCc2cc(ccc2OCCN2CCCC2)Nc2nccc(n2)-c2cccc(c2)COC/1 | binding | 0.1 µM | remaining binding | 53% |
| CNC(=O)c1ccccc1Nc1nc(Nc2ccc(CO)nc2)ncc1Cl | enzyme activity, inhibitor | 1 µM | remaining activity | 3.38% |
| CN1CCN(C(=O)c2ccc(NC(=O)Nc3ccc(N(C)c4ccnc(Nc5ccc(CS(C)(=O)=O)cc5)n4)cc3)cc2)CC1 | binding, competition with immobilised ligand | 1 µM | remaining binding | 85% |
| C#Cc1cnc(Nc2ccc(CO)nc2)nc1Nc1ccccc1S(C)(=O)=NC#N (stereo not shown) | enzyme activity, inhibitor | 1 µM | remaining activity | 12.7% |
| C=CC(=O)N1CCC[C@@H](n2nc(-c3ccc(Oc4ccccc4)cc3)c3c(N)ncnc32)C1 | enzyme activity, inhibitor | 1 µM | inhibition | 99% |
